# Reference: ChEMBL document CHEMBL3286388, “Discovery of potent anticancer agent HJC0416, an orally bioavailable small molecule inhibitor of signal transducer and activator of transcription 3 (STAT3)” (Eur J Med Chem, 2014)
# Active and inactive are the calls of the source. The calls are words filed in the database; no cut-off is given here.
# Assays:
# ASPC1 = assay: Antiproliferative activity against human AsPC1 cells assessed as inhibition of cell proliferation after 72 hrs by MTS assay; format: functional, cell-based; settings: ASPC1, 72 h
# Summary of the method: (§1)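 Cells seeded at 2 × 10^3 per well, exposed to DMSO or 0.01–100 µM (0.01, 0.1, 1, 5, 10, 100) for 72 h. MTS added, OD 550 nm read after 1 h at 37 °C. Quadruplicate wells for each concentration; IC50 reported.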
# MCF7 = assay: Antiproliferative activity against ER-positive human MCF7 cells assessed as inhibition of cell proliferation after 72 hrs by MTS assay; format: functional, cell-based; settings: MCF7, 72 h; summary of the method: as §1
# MDA-MB-231 [1] = assay: Antiproliferative activity against ER-negative and triple-negative human MDA-MB-231 cells assessed as inhibition of cell proliferation after 72 hrs by MTS assay; format: functional, cell-based; settings: MDA-MB-231, 72 h; summary of the method: as §1
# [2] = Antiproliferative activity against human PANC1 cells assessed as inhibition of cell proliferation after 72 hrs by MTS assay; format: functional, cell-based; settings: PANC-1, 72 h; summary of the method: as §1
# MDA-MB-231 [3] = assay: Anticancer activity against human MDA-MB-231 cells assessed as cell growth inhibition, apoptosis and cellular morphological changes at 1 to 10 uM after 48 hrs by light microscopy; format: functional, cell-based
# Summary of the method: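 Exponentially growing MDA-MB-231 cells incubated with compound for 48 h; growth, apoptosis and morphology judged under light microscopy.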
# MDA-MB-231 [4] = assay: Inhibition of STAT3 promoter activity in human MDA-MB-231 cells at 5 uM after 24 hrs by dual luciferase reporter assay; format: functional; settings: MDA-MB-231, 24 h
# Summary of the method: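 MDA-MB-231 cells pretreated at 5 µM for 24 h, replated in RPMI-1640 with 10% FBS, and transfected 4 h later with pSTAT3-Luc plus renilla control (95:5, 0.5 µg DNA per well). Treated again for 24 h starting 5 h after transfection. RLU = firefly/renilla luciferase relative to DMSO control. Triplicate wells, at least 3 independent experiments.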
# MDA-MB-231 [5] = assay: Antitumor activity against triple-negative human MDA-MB-231 cells xenografted in nude mouse assessed as decrease in tumor volume at 10 mg/kg, ip administered daily; format: functional; settings: MDA-MB-231, ip, route intraperitoneal
# Summary of the method: (§2)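 Female nude mice, 6 weeks old, received 2.5 × 10^6 MDA-MB-231 cells in PBS into the 3rd mammary fat pad and were randomized (5–10 per group). Dosing began at 150 mm³ tumors for ip daily 10 mg/kg, or 110 mm³ for oral gavage 100 mg/kg five days per week. Vehicle was 50% DMSO/50% PEG. Body weight and tumor volume (0.5·L·W²) measured daily.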
# MDA-MB-231 [6] = assay: Antitumor activity against triple-negative human MDA-MB-231 cells xenografted in nude mouse assessed as decrease in tumor volume at 100 mg/kg, po administered via gavage for five days per week; format: functional; settings: MDA-MB-231, 120 h; summary of the method: as §2
# MDA-MB-231 [7] = assay: Decrease in STAT3 protein expression in human MDA-MB-231 cells at 1 to 10 uM after 12 hrs by western blot analysis; format: functional, cell-based
# Summary of the method: (§3)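 MDA-MB-231 cells treated for 12 h. Lysates (40 µg protein, BCA) run on 10% SDS-PAGE and transferred to nitrocellulose. Blocked in 5% milk/1% Tween 20 in TBS, probed for pSTAT3 Y705, STAT3, active caspase-3, cyclin D1 and β-actin, ECL detection.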
# MDA-MB-231 [8] = assay: Downregulation of cyclin D1 protein expression in human MDA-MB-231 cells at 1 to 10 uM after 12 hrs by western blot analysis; format: functional, cell-based; summary of the method: as §3
# MDA-MB-231 [9] = assay: Induction of apoptosis in human MDA-MB-231 cells assessed as cleaved caspase-3 level at 1 to 10 uM after 12 hrs by western blot analysis; format: functional, cell-based; summary of the method: as §3
# Mus musculus = assay: Toxicity in nude mouse xenografted with triple-negative human MDA-MB-231 cells assessed as body weight loss at 100 mg/kg, po administered via gavage for five days per week; format: organism-based; set-up: dose 100 mg/kg, route oral; settings: in vivo; summary of the method: as §2
# [10] = target: Signal transducer and activator of transcription 3 (Homo sapiens) (UniProt P40763); assay: Inhibition of STAT3 phosphorylation at Tyr705 in human MDA-MB-231 cells at 1 to 10 uM after 12 hrs by western blot analysis; format: cell-based; summary of the method: as §3
# Chain of Signal transducer and activator of transcription 3 (Homo sapiens) (P40763 whole entry): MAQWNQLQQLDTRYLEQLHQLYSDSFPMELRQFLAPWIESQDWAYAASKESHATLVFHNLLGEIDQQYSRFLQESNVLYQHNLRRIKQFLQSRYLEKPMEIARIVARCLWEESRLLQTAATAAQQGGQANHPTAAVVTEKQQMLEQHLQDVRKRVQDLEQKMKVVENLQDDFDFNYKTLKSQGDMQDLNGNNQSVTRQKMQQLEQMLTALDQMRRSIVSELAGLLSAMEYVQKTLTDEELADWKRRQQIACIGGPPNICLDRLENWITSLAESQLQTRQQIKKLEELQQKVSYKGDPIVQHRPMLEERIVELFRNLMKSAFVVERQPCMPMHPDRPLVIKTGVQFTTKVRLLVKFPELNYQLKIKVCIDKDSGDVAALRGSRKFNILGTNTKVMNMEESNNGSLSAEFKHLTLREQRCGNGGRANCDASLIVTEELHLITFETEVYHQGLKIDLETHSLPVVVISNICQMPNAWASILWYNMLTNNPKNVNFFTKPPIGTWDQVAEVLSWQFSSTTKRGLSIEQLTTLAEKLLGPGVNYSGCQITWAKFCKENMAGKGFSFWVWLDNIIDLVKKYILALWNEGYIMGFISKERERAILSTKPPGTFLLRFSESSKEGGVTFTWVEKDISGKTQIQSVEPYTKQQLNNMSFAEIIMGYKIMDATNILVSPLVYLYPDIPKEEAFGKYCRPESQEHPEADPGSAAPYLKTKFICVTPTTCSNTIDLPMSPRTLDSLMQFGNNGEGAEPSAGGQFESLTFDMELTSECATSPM
SMILES,IC50 (ASPC1) [µM],IC50 (MCF7) [µM],IC50 (MDA-MB-231 [1]) [µM],IC50 [2] [µM],Activity (MDA-MB-231 [3]),inhibition at 5 µM (MDA-MB-231 [4]) [%],inhibition in vivo at 10 mg/kg (MDA-MB-231 [5]) [%],inhibition in vivo at 100 mg/kg (MDA-MB-231 [6]) [%],inhibition (MDA-MB-231 [7]),inhibition (MDA-MB-231 [8]),Activity (MDA-MB-231 [9]),Activity (Mus musculus),inhibition [10]
O=C(Nc1ccc2c(c1)S(=O)(=O)C=C2)c1cc(Cl)ccc1OCCN1CCCCC1,1.42,3.74,2.51,1.81,–,–,–,–,–,–,–,–,–
NCCCOc1ccc(Cl)cc1C(=O)Nc1ccc2c(c1)S(=O)(=O)C=C2,0.04,1.76,1.97,1.88,Active,51,67,46,Active,Active,Active,Non-toxic,Active
CN1CCC(Oc2ccc(Cl)cc2C(=O)Nc2ccc3c(c2)S(=O)(=O)C=C3)CC1,1.04,3.53,2.68,1.36,–,–,–,–,–,–,–,–,–
O=C(Nc1ccc2c(c1)S(=O)(=O)C=C2)c1cc(Cl)ccc1OCCBr,–,> 10,> 10,–,–,–,–,–,–,–,–,–,–
COC1CS(=O)(=O)c2cc(NC(=O)c3cc(Cl)ccc3O)ccc21 (configuration not stated),8.46,6.07,7.05,8.39,–,–,–,–,–,–,–,–,–
O=C(Nc1ccc2c(c1)S(=O)(=O)C=C2)c1cc(Cl)ccc1OC1CCNCC1,1.6,4.21,2.85,4.09,–,–,–,–,–,–,–,–,–
CN(C)CCOc1ccc(Cl)cc1C(=O)Nc1ccc2c(c1)S(=O)(=O)C=C2,1.14,3.5,2.69,3.38,–,–,–,–,–,–,–,–,–
CN1CCN(CCOc2ccc(Cl)cc2C(=O)Nc2ccc3c(c2)S(=O)(=O)C=C3)CC1,1.07,4.08,2.86,3.01,–,–,–,–,–,–,–,–,–
O=C(Nc1ccc2c(c1)S(=O)(=O)C=C2)c1cc(Cl)ccc1OCCN1CCNCC1,1.02,2.56,3.29,3.69,–,–,–,–,–,–,–,–,–
O=C(Nc1ccc2c(c1)S(=O)(=O)C=C2)c1cc(Cl)ccc1OCCF,1.37,4,4.42,9.53,–,–,–,–,–,–,–,–,–
CNCCOc1ccc(Cl)cc1C(=O)Nc1ccc2c(c1)S(=O)(=O)C=C2,2.05,3.15,3.12,3.09,–,–,–,–,–,–,–,–,–
O=[N+]([O-])c1ccc2c(c1)S(=O)(=O)C=C2,1.32,3.6,2.89,3.77,Active,39,–,–,Active,–,–,–,Active
NCCOc1ccc(Cl)cc1C(=O)Nc1ccc2c(c1)S(=O)(=O)C=C2,1.05,3.47,3.12,2.25,–,–,–,–,–,–,–,–,–
O=C(Nc1ccc2c(c1)S(=O)(=O)C=C2)c1cc(Cl)ccc1OCCN1CCOCC1,1.37,0.49,5.43,6.95,–,–,–,–,–,–,–,–,–
